Source: ChEMBL document CHEMBL5230149, “Discovery of novel ketoxime ether derivatives with potent FXR agonistic activity, oral effectiveness and high liver/blood ratio” (Bioorg Med Chem, 2021)
Blank lines part the entries; values can stand above or below the compound they belong to. Calls of active or inactive are those of the source. The calls are words filed in the database; no cut-off is given here.

Assays:
Bile acid receptor = molecular target: T1, Bile acid receptor (Homo sapiens, UniProt Q96RI1); assay: Agonist activity at human FXR expressed in human Huh-7 cells co-transfected with FXRE-Luc reporter plasmid assessed as receptor transactivation incubated for 16 hrs by luciferase reporter gene assay; assay type: cell-based
T1 sequence (Q96RI1 whole entry): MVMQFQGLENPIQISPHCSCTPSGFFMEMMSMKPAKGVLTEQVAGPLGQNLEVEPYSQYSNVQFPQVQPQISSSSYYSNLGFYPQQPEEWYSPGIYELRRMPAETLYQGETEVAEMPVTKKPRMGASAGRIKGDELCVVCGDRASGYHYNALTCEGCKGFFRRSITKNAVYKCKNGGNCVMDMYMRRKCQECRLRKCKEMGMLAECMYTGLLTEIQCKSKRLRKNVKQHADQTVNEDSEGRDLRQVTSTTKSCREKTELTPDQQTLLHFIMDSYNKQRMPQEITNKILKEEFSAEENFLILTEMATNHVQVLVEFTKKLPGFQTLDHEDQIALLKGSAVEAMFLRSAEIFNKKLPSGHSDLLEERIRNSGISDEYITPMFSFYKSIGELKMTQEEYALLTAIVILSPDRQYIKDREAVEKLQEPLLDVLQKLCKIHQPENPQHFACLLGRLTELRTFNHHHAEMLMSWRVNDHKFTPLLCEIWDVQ

[1] = molecular target: T2, G-protein coupled bile acid receptor 1 (Homo sapiens, UniProt Q8TDU6); assay: Agonist activity at human TGR5 expressed in HEK293 cells co-transfected with CRE-Luc reporter plasmid assessed as receptor transactivation incubated for 5.5 hrs by luciferase reporter gene assay; assay type: cell-based
T2 sequence (Q8TDU6 whole entry): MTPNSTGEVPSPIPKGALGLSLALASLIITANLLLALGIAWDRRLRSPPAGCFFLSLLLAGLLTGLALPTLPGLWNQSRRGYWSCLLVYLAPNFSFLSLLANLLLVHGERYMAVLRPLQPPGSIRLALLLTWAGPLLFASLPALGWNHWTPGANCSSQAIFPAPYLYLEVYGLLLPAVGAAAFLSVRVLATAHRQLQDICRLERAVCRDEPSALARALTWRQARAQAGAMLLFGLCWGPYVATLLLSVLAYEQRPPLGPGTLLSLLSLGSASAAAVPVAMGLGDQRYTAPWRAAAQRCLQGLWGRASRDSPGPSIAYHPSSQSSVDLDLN

[2] = molecular target: T3, TGR5 (G-protein coupled bile acid receptor 1) (Homo sapiens, UniProt Q8TDU6); assay: Agonist activity at human TGR5 expressed in HEK293 cells co-transfected with CRE-Luc reporter plasmid assessed as receptor transactivation incubated for 5.5 hrs by luciferase reporter gene assay relative to OCA; assay type: cell-based; settings: read-out: Efficacy
T3 sequence (Q8TDU6 whole entry): T2 sequence (Q8TDU6 whole entry)

[3] = molecular target: T4, Bile acid receptor (Mus musculus) (UniProt Q60641); assay: Agonist activity at FXR in C57BL/6J mouse hepatocytes assessed as upregulation of SHP mRNA expression incubated for 24 hrs by qRT-PCR analysis; assay type: cell-based; settings: Hepatocyte, filed as agonist, dose 0.4-10 µM
T4 sequence (whole entry): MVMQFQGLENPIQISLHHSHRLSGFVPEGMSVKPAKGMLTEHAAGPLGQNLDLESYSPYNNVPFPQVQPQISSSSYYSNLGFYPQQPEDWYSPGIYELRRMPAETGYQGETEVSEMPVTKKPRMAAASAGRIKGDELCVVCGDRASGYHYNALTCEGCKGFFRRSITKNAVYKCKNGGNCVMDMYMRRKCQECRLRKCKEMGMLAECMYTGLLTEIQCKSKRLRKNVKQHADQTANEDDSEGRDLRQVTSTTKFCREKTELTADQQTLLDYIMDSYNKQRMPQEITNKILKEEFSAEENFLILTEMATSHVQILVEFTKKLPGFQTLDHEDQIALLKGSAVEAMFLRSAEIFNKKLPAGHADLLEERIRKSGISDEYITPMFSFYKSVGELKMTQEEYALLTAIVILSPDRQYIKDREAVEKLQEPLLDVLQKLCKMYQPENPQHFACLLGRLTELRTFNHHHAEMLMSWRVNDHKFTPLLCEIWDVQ
How it was run: (§1)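 Hepatocytes isolated from overnight-fasted male C57BL/6J mice (8–12 weeks), allowed 4 h to adhere, then given vehicle (0.5% DMSO) or compound at 0.4, 2 and 10 μM for 24 h. TRIzol RNA extraction, then qRT-PCR with GAPDH normalization by ΔΔCt. Values are expressed as fold over vehicle (mean ± S.E.M, n = 3).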

[4] = molecular target: T4, Bile acid receptor (Mus musculus); assay: Agonist activity at FXR in C57BL/6J mouse hepatocytes assessed as upregulation of BSEP mRNA expression at 0.4 to 10 uM incubated for 24 hrs by qRT-PCR analysis; assay type: cell-based; settings: Hepatocyte, filed as agonist, dose 0.4-10 µM; how it was run: as §1
[5] = molecular target: T4, Bile acid receptor (Mus musculus); assay: In vivo agonist activity at FXR in C57BL/6J mouse assessed as downregulation of CYP7A1 mRNA expression in liver at 10 mg/kg, po measured after 6 hrs by qRT-PCR analysis; assay type: functional, organism-based
How it was run: (§2)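 Male C57BL/6J mice (7–8 weeks) were fasted 3 h, then dosed orally once in 0.25% CMC-Na (wt/vol) vehicle. Sacrificed 6 h post-dose; liver snap-frozen at -80 °C. TRIzol RNA extraction and qRT-PCR with GAPDH normalization (ΔΔCt). Results are fold over vehicle group (mean ± S.E.M, n = 6).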

[6] = molecular target: T4, Bile acid receptor (Mus musculus); assay: In vivo agonist activity at FXR in C57BL/6J mouse assessed as downregulation of CYP8B1 mRNA expression in liver at 10 mg/kg, po measured after 6 hrs by qRT-PCR analysis; assay type: functional, organism-based; how it was run: as §2
[7] = Drug uptake in ICR mouse liver at 15 mg/kg, po measured after 1.5 hrs by LC-MS/MS analysis; assay type: ADME, organism-based; settings: read-out: Drug uptake
How it was run: (§3)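 Overnight-fasted male ICR mice (n = 3 per time point) received single oral 15 mg/kg and were refed 2 h later. Blood and liver were taken at 1.5, 4 and 8 h. Serum (10 µL) was precipitated with 100 µL methanol/acetonitrile (1:1). Liver was homogenized in ten times its weight of the same solvent. Supernatants were diluted 1:1 in ACN/H₂O and analyzed by LC-MS/MS. The ratio is liver conc (ng/g) over plasma conc (ng/mL).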

[8] = Drug uptake in ICR mouse liver at 15 mg/kg, po measured after 4 hrs by LC-MS/MS analysis; assay type: ADME, organism-based; settings: read-out: Drug uptake; how it was run: as §3
[9] = Drug uptake in ICR mouse liver at 15 mg/kg, po measured after 8 hrs by LC-MS/MS analysis; assay type: ADME, organism-based; settings: read-out: Drug uptake; how it was run: as §3
[10] = Plasma concentration in ICR mouse at 15 mg/kg, po measured after 1.5 hrs by LC-MS/MS analysis; assay type: ADME, organism-based; how it was run: as §3
[11] = Plasma concentration in ICR mouse at 15 mg/kg, po measured after 4 hrs by LC-MS/MS analysis; assay type: ADME, organism-based; how it was run: as §3
[12] = Plasma concentration in ICR mouse at 15 mg/kg, po measured after 8 hrs by LC-MS/MS analysis; assay type: ADME, organism-based; how it was run: as §3
[13] = molecular target: T4, Bile acid receptor (Mus musculus); assay: Agonist activity at FXR in C57BL/6J mouse hepatocytes assessed as fold upregulation of SHP mRNA expression at 10 uM incubated for 24 hrs by qRT-PCR analysis relative to control; assay type: cell-based; settings: Hepatocyte; how it was run: as §1
[14] = molecular target: T4, Bile acid receptor (Mus musculus); assay: In vivo agonist activity at FXR in C57BL/6J mouse assessed as fold upregulation of SHP mRNA expression in liver at 10 mg/kg, po measured after 6 hrs by qRT-PCR analysis relative to control; assay type: functional, organism-based; how it was run: as §2
[15] = molecular target: T4, Bile acid receptor (Mus musculus); assay: In vivo agonist activity at FXR in C57BL/6J mouse assessed as fold upregulation of SHP mRNA expression in ileum at 10 mg/kg, po measured after 6 hrs by qRT-PCR analysis relative to control; assay type: functional, organism-based
How it was run: (§4)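 Fasting of male C57BL/6J mice (7–8 weeks) for 3 h preceded a single oral dose in 0.25% CMC-Na (wt/vol). Ileum was collected 6 h after dosing and snap-frozen. RNA was extracted with TRIzol for qRT-PCR, normalized to GAPDH (ΔΔCt). Reported as fold of vehicle group (mean ± SEM, n = 6).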

[16] = molecular target: T4, Bile acid receptor (Mus musculus); assay: In vivo agonist activity at FXR in C57BL/6J mouse assessed as fold upregulation of FGF15 mRNA expression in ileum at 10 mg/kg, po measured after 6 hrs by qRT-PCR analysis relative to control; assay type: functional, organism-based; how it was run: as §4
[17] = Ratio of drug uptake in ICR mouse liver to plasma at 15 mg/kg, po measured after 1.5 hrs by LC-MS/MS analysis; assay type: ADME, organism-based; how it was run: as §3
[18] = Ratio of drug uptake in ICR mouse liver to plasma at 15 mg/kg, po measured after 4 hrs by LC-MS/MS analysis; assay type: ADME, organism-based; how it was run: as §3
[19] = Ratio of drug uptake in ICR mouse liver to plasma at 15 mg/kg, po measured after 8 hrs by LC-MS/MS analysis; assay type: ADME, organism-based; how it was run: as §3

Structure (SMILES): C/C(=N\OCc1cncc(C(=O)O)c1)c1ccc(OCc2c(-c3c(Cl)cccc3Cl)noc2C2CC2)cc1Cl
- EC50 (Bile acid receptor): 65 nM

Structure (SMILES): C/C(=N\OCc1cncc(C(=O)O)c1)c1ccc(OCc2c(-c3ccccc3OC(F)(F)F)noc2C2CC2)cc1Cl
- EC50 (Bile acid receptor): 54.8 nM

Structure (SMILES): C/C(=N\OCc1cc(C(=O)O)ccc1C#N)c1ccc(OCc2c(-c3ccccc3OC(F)(F)F)noc2C2CC2)c(C)c1
- EC50 (Bile acid receptor): 440 nM

Structure (SMILES): C/C(=N\OCc1cc(C(=O)O)ccc1C#N)c1ccc(OCc2c(-c3ccccc3OC(F)(F)F)noc2C2CC2)cc1Cl
- EC50 [1]: > 100000 nM
- Emax at 5.5 h [2]: 0.6%
- Activity [3]: Dose-Dependent Effect
- Activity [4]: Active
- Activity [5]: Active
- Activity [6]: Active
- concentration at 1.5 h [7]: 4340 ng/g
- concentration at 4 h [8]: 3580 ng/g
- concentration at 8 h [9]: 941 ng/g
- concentration at 1.5 h [10]: 56.7 ng/mL
- concentration at 4 h [11]: 45.2 ng/mL
- concentration at 8 h [12]: 8.4 ng/mL

Structure (SMILES): C/C(=N\OCc1cccc(C(=O)O)c1)c1ccc(OCc2c(-c3ccccc3OC(F)(F)F)noc2C2CC2)cc1Cl
- EC50 (Bile acid receptor): 108 nM

Now from value to compound, other results behind:

- EC50 (Bile acid receptor): 1340 nM
Structure (SMILES): C/C(=N\OCc1cc(C)cc(C(=O)O)c1)c1ccc(OCc2c(-c3ccccc3OC(F)(F)F)noc2C2CC2)c(F)c1

- EC50 (Bile acid receptor): 47.4 nM
Structure (SMILES): C/C(=N\OCc1cccc(C(=O)O)c1)c1ccc(OCc2c(-c3c(Cl)cccc3Cl)noc2C2CC2)cc1Cl

- EC50 (Bile acid receptor): 728 nM
Structure (SMILES): C/C(=N\OCc1cncc(C(=O)O)c1)c1ccc(OCc2c(-c3ccccc3OC(F)(F)F)noc2C2CC2)c(F)c1

- EC50 (Bile acid receptor): 1390 nM
Structure (SMILES): C/C(=N\OCc1ccc(C(=O)O)o1)c1ccc(OCc2c(-c3c(Cl)cccc3Cl)noc2C2CC2)cn1

- EC50 (Bile acid receptor): 45.2 nM
- Activity [3]: Dose-Dependent Effect
- fold change (FC) [13]: > 40
- fold change (FC) [14]: 2
- Activity [5]: Active
- Activity [6]: Active
- fold change (FC) [15]: 20
- fold change (FC) [16]: 5
- concentration at 1.5 h [7]: 4530 ng/g
- concentration at 4 h [8]: 2610 ng/g
- concentration at 8 h [9]: 341 ng/g
- concentration at 1.5 h [10]: 124 ng/mL
- concentration at 4 h [11]: 45.4 ng/mL
- concentration at 8 h [12]: 7.8 ng/mL
- Kp at 1.5 h [17]: 37
- Kp at 4 h [18]: 57
- Kp at 8 h [19]: 43
Structure (SMILES): C/C(=N\OCc1cc(C(=O)O)ccc1C#N)c1ccc(OCc2c(-c3c(Cl)cccc3Cl)noc2C2CC2)cc1Cl
- EC50 [1]: > 100000 nM
- Emax at 5.5 h [2]: 1.1%
- Activity [4]: Active

- EC50 (Bile acid receptor): 259 nM
Structure (SMILES): C/C(=N\OCc1cccc(C(=O)O)c1)c1ccc(OCc2c(-c3c(Cl)cccc3Cl)noc2C2CC2)c(Cl)c1
